Assay results published in ChEMBL document CHEMBL3745596, “Chlorophenoxy aminoalkyl derivatives as histamine H(3)R ligands and antiseizure agents” (Bioorg Med Chem, 2016).
The source made the active and inactive calls.

Columns and labels:
[1] = tested on: Mus musculus; experiment: Neurotoxicity in CF1 albino mouse at 50 mg/kg, ip after 2 hrs by rotarod test; assay type: toxicity, organism-based; conditions: in vivo
Method in brief: (§1)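 Rotarod neurotoxicity in male albino CF-1 mice dosed ip with compound suspended in 0.5% methylcellulose. Animal placed on a 1 inch diameter knurled plastic rod rotating at 6 rpm. Neurotoxicity scored when the animal falls off three times within 1 min. Readout is number of animals toxic/number tested at the stated time after dosing. TD50 with 95% confidence interval from the quantitative study.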

[2] = tested on: Mus musculus; experiment: Anticonvulsant activity in CF1 albino mouse assessed as protection against 6 Hz-psychomotor-induced seizure at 50 mg/kg, ip after 4 hrs; assay type: functional, organism-based
Method in brief: (§2)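 Male CF-1 mice, ip suspension in 0.5% methylcellulose. Corneal stimulation 0.2 ms monopolar rectangular pulses at 6 Hz, 32 mA for 3 s via constant-current device; mice without minimal clonic phase seizure counted protected. Groups of four; read at 0.25, 0.5, 1, 2, 4 h; result as protected/tested.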

[3] = tested on: Mus musculus; experiment: Neurotoxicity in CF1 albino mouse at 30 mg/kg, ip after 4 hrs by rotarod test; assay type: toxicity, organism-based; conditions: in vivo; method in brief: as §1
[4] = tested on: Mus musculus; experiment: Anticonvulsant activity in CF1 albino mouse assessed as protection against maximal electroshock-induced seizure at 10 mg/kg, ip after 0.5 hrs; assay type: functional, organism-based
Method in brief: (§3)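 Male CF-1 mice dosed ip as suspension in 0.5% methylcellulose. Corneal electrodes deliver 60 Hz alternating current, 50 mA for […], after a drop of 0.5% tetracaine HCl in 0.9% NaCl per eye. Protection means abolition of hindlimb tonic extension; scored as protected/tested, or ED50 with 95% confidence interval.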

[5] = tested on: Mus musculus; experiment: Anticonvulsant activity in ip dosed CF1 albino mouse assessed as protection against maximal electroshock-induced seizure after 0.5 hrs; assay type: functional; method in brief: as §3
[6] = tested on: Mus musculus; experiment: Anticonvulsant activity in CF1 albino mouse assessed as protection against subcutaneous pentetrazole-induced seizure at 30 mg/kg, ip after 0.5 hrs; assay type: functional, organism-based
Method in brief: (§4)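 Male CF-1 mice, ip in 0.5% methylcellulose; pentetrazole at CD97 (85 mg/kg) injected subcutaneously in a loose fold of neck skin. Observed 30 min; absence of even a threshold seizure (single clonic spasm lasting at least 5 s) counted as protection. Scored protected/tested, or ED50.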

[7] = tested on: Mus musculus; experiment: Neurotoxicity in CF1 albino mouse at 3 mg/kg, ip after 0.5 hrs by rotarod test; assay type: toxicity, organism-based; conditions: in vivo; method in brief: as §1
[8] = tested on: Mus musculus; experiment: Neurotoxicity in ip dosed CF1 albino mouse after 0.25 hrs by rotarod test; assay type: toxicity, organism-based; conditions: in vivo
Method in brief: as §1, with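 “dosing.” for “dosing. TD50 with 95% confidence interval from the quantitative study.”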

[9] = Neuroprotective activity in hippocampal slice (unknown origin) assessed as protection against kainic acid-induced cell death using propidium iodide staining; assay type: functional; conditions: Hippocampus
Method in brief: (§5)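 Organotypic hippocampal slice cultures exposed to NMDA or kainic acid alone or with compound; propidium iodide in all wells; PI fluorescence intensity of slices, proportional to cell death, compared with excitotoxin-only slices; qualitative.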

[10] = tested on: Mus musculus; experiment: Neurotoxicity in CF1 albino mouse at 50 mg/kg, ip after 4 hrs by rotarod test; assay type: toxicity, organism-based; conditions: in vivo; method in brief: as §1
[11] = tested on: Mus musculus; experiment: Neurotoxicity in CF1 albino mouse at 300 mg/kg, ip after 4 hrs by rotarod test; assay type: toxicity, organism-based; conditions: in vivo; method in brief: as §1
[12] = Neuroprotective activity in hippocampal slice (unknown origin) assessed as protection against NMDA-induced cell death using propidium iodide staining; assay type: functional; conditions: Hippocampus; method in brief: as §5
[13] = tested on: Mus musculus; experiment: Neurotoxicity in CF1 albino mouse assessed as death at 300 mg/kg, ip after 0.5 hrs by rotarod test; assay type: toxicity, organism-based; conditions: in vivo
Method in brief: (§6)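 Male albino CF-1 mice dosed ip with compound suspended in 0.5% methylcellulose, then placed on a 1-inch knurled plastic rod turning at 6 rpm. A fall three times within 1 min counted as neurotoxicity. Observations were made at 0.5 h and 4 h after dosing. Result given as animals showing toxicity per animals tested, with the kind of toxicity recorded.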

[14] = tested on: Mus musculus; experiment: Anticonvulsant activity in CF1 albino mouse assessed as protection against 6 Hz-psychomotor-induced seizure at 25 mg/kg, ip after 0.25 to 4 hrs; assay type: functional, organism-based; method in brief: as §2
[15] = tested on: Mus musculus; experiment: Anticonvulsant activity in CF1 albino mouse assessed as protection against maximal electroshock-induced seizure at 30 mg/kg, ip after 4 hrs; assay type: functional, organism-based; method in brief: as §3
[16] = tested on: Mus musculus; experiment: Neurotoxicity in CF1 albino mouse at 10 mg/kg, ip after 0.5 hrs by rotarod test; assay type: toxicity, organism-based; conditions: in vivo
Method in brief: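 Rotarod neurotoxicity in male CF-1 mice dosed ip as 0.5% methylcellulose suspension: mouse placed on 1 inch knurled rod rotating at 6 rpm; toxicity when the animal falls off three times within 1 min, with other signs noted. Scored as toxic/tested at 0.5 h and 4 h.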

[17] = tested on: Mus musculus; experiment: Neurotoxicity in CF1 albino mouse at 100 mg/kg, ip after 4 hrs by rotarod test; assay type: toxicity, organism-based; conditions: in vivo; method in brief: as §1
[18] = tested on: Mus musculus; experiment: Anticonvulsant activity in ip dosed CF1 albino mouse assessed as protection against subcutaneous pentetrazole-induced seizure after 0.5 hrs; assay type: functional; method in brief: as §4
[19] = tested on: Mus musculus; experiment: Neurotoxicity in CF1 albino mouse at 30 mg/kg, ip after 0.5 hrs by rotarod test; assay type: toxicity, organism-based; conditions: in vivo; method in brief: as §1
[20] = tested on: Mus musculus; experiment: Neurotoxicity in CF1 albino mouse at 25 mg/kg, ip after 0.25 to 4 hrs by rotarod test; assay type: toxicity, organism-based; conditions: in vivo; method in brief: as §1
[21] = tested on: Mus musculus; experiment: Protective index, ratio of TD50 for ip dosed CF1 albino mouse to ED50 for ip dosed CF1 albino mouse assessed as protection against maximal electroshock-induced seizure after 0.5 hrs; assay type: functional
Method in brief: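 PI = TD50/ED50. Male CF-1 mice or male Sprague–Dawley rats given compound ip as 0.5% methylcellulose suspension. MES: 60 Hz corneal current, 50 mA mice or 150 mA rats, for […] after tetracaine eye drops; protection is abolition of hindlimb tonic extension.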

[22] = tested on: Mus musculus; experiment: Anticonvulsant activity in CF1 albino mouse assessed as protection against 6 Hz-psychomotor-induced seizure at 50 mg/kg, ip after 2 hrs; assay type: functional, organism-based; method in brief: as §2
[23] = tested on: Mus musculus; experiment: Anticonvulsant activity in CF1 albino mouse assessed as protection against subcutaneous pentetrazole-induced seizure at 30 mg/kg, ip after 4 hrs; assay type: functional, organism-based; method in brief: as §4
[24] = tested on: Mus musculus; experiment: Analgesic activity in mouse assessed as inhibition of formalin-induced paw licking behavior at 13 mg/kg, ip after 0.25 hrs; assay type: functional, organism-based
Method in brief: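 Male albino mice, ip in 0.5% methylcellulose; 0.5% formalin injected sub-dermally into right hindpaw plantar surface 0.25 h after dosing. Paw licking observed for the first 2 min of each 5-min epoch up to 40 min after dosing; cumulative licking duration compared with vehicle-pretreated group, acute and inflammatory phases.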

[25] = molecular target: Histamine H3 receptor (Homo sapiens, UniProt Q9Y5N1); experiment: Displacement of [3H]-Nalpha-methylhistamine from human recombinant histamine H3 receptor expressed in HEK293 cells after 90 mins; assay type: cell-based
Histamine H3 receptor, sequence (Q9Y5N1 whole entry): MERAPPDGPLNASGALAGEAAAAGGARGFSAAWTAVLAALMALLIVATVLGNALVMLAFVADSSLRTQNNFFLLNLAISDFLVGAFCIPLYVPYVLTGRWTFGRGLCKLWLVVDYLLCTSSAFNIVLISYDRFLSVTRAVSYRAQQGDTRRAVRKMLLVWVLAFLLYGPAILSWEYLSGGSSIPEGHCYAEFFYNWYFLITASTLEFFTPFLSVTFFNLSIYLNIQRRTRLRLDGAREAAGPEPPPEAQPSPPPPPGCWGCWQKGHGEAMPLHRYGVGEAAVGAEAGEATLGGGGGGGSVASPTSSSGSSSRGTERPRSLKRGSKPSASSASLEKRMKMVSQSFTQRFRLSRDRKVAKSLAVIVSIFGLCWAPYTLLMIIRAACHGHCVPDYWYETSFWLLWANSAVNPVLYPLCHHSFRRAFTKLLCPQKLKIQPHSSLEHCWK

[26] = tested on: Mus musculus; experiment: Anticonvulsant activity in CF1 albino mouse assessed as protection against maximal electroshock-induced seizure at 3 mg/kg, ip after 0.5 hrs; assay type: functional, organism-based; method in brief: as §3
[27] = tested on: Mus musculus; experiment: Anticonvulsant activity in CF1 albino mouse assessed as protection against 6 Hz-psychomotor-induced seizure at 50 mg/kg, ip after 1 hr; assay type: functional, organism-based; method in brief: as §2
[28] = tested on: Rattus norvegicus; experiment: Anticonvulsant activity in Sprague-Dawley rat assessed as protection against pilocarpine-induced convulsive status epilepticus at 65 mg/kg, ip; assay type: functional, organism-based
Method in brief: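 Male Sprague Dawley rats (150–180 g) dosed ip, pilocarpine 50 mg/kg ip given; compound dosed immediately at first behavioral Stage 3 seizure or 30 min later. Number protected from Racine Stage 3 or greater seizures recorded.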

[29] = tested on: Mus musculus; experiment: Neurotoxicity in CF1 albino mouse assessed as death at 100 mg/kg, ip after 0.5 hrs by rotarod test; assay type: toxicity, organism-based; conditions: in vivo; method in brief: as §6
[30] = tested on: Mus musculus; experiment: Neurotoxicity in CF1 albino mouse at 50 mg/kg, ip after 0.5 hrs by rotarod test; assay type: toxicity, organism-based; conditions: in vivo; method in brief: as §1
[31] = tested on: Mus musculus; experiment: Anticonvulsant activity in CF1 albino mouse assessed as protection against maximal electroshock-induced seizure at 30 mg/kg, ip after 0.5 hrs; assay type: functional, organism-based; method in brief: as §3
[32] = tested on: Rattus norvegicus; experiment: Anticonvulsant activity in Sprague-Dawley rat assessed as protection against maximal electroshock-induced seizure at 30 mg/kg, po; assay type: functional
[33] = tested on: Mus musculus; experiment: Anticonvulsant activity in CF1 albino mouse assessed as protection against subcutaneous pentetrazole-induced seizure at 100 mg/kg, ip after 0.5 hrs; assay type: functional, organism-based; method in brief: as §4
[34] = tested on: Mus musculus; experiment: Anticonvulsant activity in ip dosed CF1 albino mouse assessed as protection against maximal electroshock-induced seizure after 0.25 hrs; assay type: functional; method in brief: as §3
[35] = tested on: Mus musculus; experiment: Anticonvulsant activity in CF1 albino mouse assessed as protection against maximal electroshock-induced seizure at 100 mg/kg, ip after 4 hrs; assay type: functional, organism-based; method in brief: as §3
[36] = tested on: Mus musculus; experiment: Anticonvulsant activity in CF1 albino mouse assessed as protection against subcutaneous pentetrazole-induced seizure at 100 mg/kg, ip after 4 hrs; assay type: functional, organism-based; method in brief: as §4
[37] = tested on: Mus musculus; experiment: Anticonvulsant activity in ip dosed CF1 albino mouse assessed as protection against subcutaneous pentetrazole-induced seizure after 0.25 hrs; assay type: functional; method in brief: as §4
[38] = tested on: Mus musculus; experiment: Protective index, ratio of TD50 for ip dosed CF1 albino mouse to ED50 for ip dosed CF1 albino mouse assessed as protection against maximal electroshock-induced seizure after 0.25 hrs; assay type: functional
[39] = tested on: Mus musculus; experiment: Anticonvulsant activity in CF1 albino mouse assessed as protection against 6 Hz-psychomotor-induced seizure at 100 mg/kg, ip after 0.5 to 1 hr; assay type: functional, organism-based; method in brief: as §2
[40] = tested on: Mus musculus; experiment: Neurotoxicity in CF1 albino mouse at 100 mg/kg, ip after 0.25 to 2 hrs by rotarod test; assay type: toxicity, organism-based; conditions: in vivo; method in brief: as §1
[41] = tested on: Mus musculus; experiment: Anticonvulsant activity in CF1 albino mouse assessed as protection against maximal electroshock-induced seizure at 100 mg/kg, ip after 0.5 hrs; assay type: functional, organism-based; method in brief: as §3
[42] = tested on: Mus musculus; experiment: Neurotoxicity in CF1 albino mouse assessed as death and loss of righting reflux at 300 mg/kg, ip after 0.5 hrs by rotarod test; assay type: toxicity, organism-based; conditions: in vivo; method in brief: as §6

For `CC1CCN(CCCCCCOc2ccc(Cl)cc2)CC1.O=C(O)C(=O)O`, the Activity [1] was “Non-toxic”, the Activity [2] was “inactive” and the Activity [3] was “Non-toxic”. The Activity [4] was “Active”, the ED50 [5] was 13 mg/kg and the Activity [6] was “inactive”. For the same compound, the Activity [7] was “Non-toxic”, the “TD50 (median neurotoxic dose)” value [8] was 40.77 mg/kg and the Activity [9] was “inactive”. For the same compound, the Activity [10] was “Non-toxic”, the Activity [11] was “Non-toxic” and the Activity [12] was “inactive”. For the same compound, the Activity [13] was “Toxic”, the Activity [14] was “inactive” and the Activity [15] was “Active”. For the same compound, the Activity [16] was “Non-toxic”, the Activity [17] was “Non-toxic” and the ED50 [18] was > 30 mg/kg. For the same compound, the Activity [19] was “Non-toxic”, the Activity [20] was “Toxic” and the “Ratio TD50/ED50” value [21] was 3.1. The Activity [22] was “inactive”, the Activity [23] was “inactive” and the Activity [24] was “inactive”. The Ki [25] was 189 nM, the Activity [26] was “inactive” and the Activity [27] was “inactive”. For the same compound, the Activity [28] was “Active”, the Activity [29] was “Toxic” and the Activity [30] was “Non-toxic”. For the same compound, the Activity [31] was “Active” and the Activity [32] was 25%.
For `CC1CCCN(CCCCCCOc2ccc(Cl)cc2)C1.O=C(O)C(=O)O` (stereo not given), the Activity [33] was “inactive”, the Activity [3] was “Non-toxic” and the Activity [4] was “inactive”. The ED50 [34] was 16.8 mg/kg, the Activity [35] was “Active” and the Activity [6] was “inactive”. For the same compound, the Activity [36] was “inactive”, the Activity [7] was “Non-toxic” and the “TD50 (median neurotoxic dose)” value [8] was 50.4 mg/kg. The Activity [9] was “inactive”, the Activity [11] was “Non-toxic” and the Activity [12] was “inactive”. For the same compound, the ED50 [37] was > 50 mg/kg, the “Ratio TD50/ED50” value [38] was 3 and the Activity [15] was “inactive”. For the same compound, the Activity [16] was “Non-toxic”, the Activity [39] was “inactive” and the Activity [17] was “Non-toxic”. For the same compound, the Activity [19] was “Non-toxic”, the Activity [40] was “Toxic” and the Activity [23] was “inactive”. The Ki [25] was 205 nM, the Activity [26] was “inactive” and the Activity [28] was “Active”. The Activity [41] was “Active”, the Activity [42] was “Toxic” and the Activity [31] was “Active”. For the same compound, the Activity [32] was 25%.
